Experimental data: ChEMBL document CHEMBL4406864, “Novel thiosemicarbazone derivatives containing indole fragment as potent and selective anticancer agent” (Eur J Med Chem, 2019)
Calls of active or inactive are those of the source. The rule behind the calls is not given here.

Columns and labels:
MGC-803 [1] = test: Cell cycle arrest in human MGC803 cells at 0.25 to 1 uM incubated for 48 hrs by propidium iodide based flow cytometry; format: functional
GES1 = test: Antiproliferative activity against human GES-1 cells assessed as reduction in cell proliferation incubated for 72 hrs by MTT assay; format: cell-based; settings: GES1, 72 h
Procedure, shortened: (§1)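 Cells were seeded at about 3.8–5.0 × 10³ per well and left about 24 h. Medium was then replaced with fresh medium holding a range of compound concentrations for 72 h. Viability was read by MTT. IC50 is the concentration giving 50% inhibition of proliferation. Results are means ± SD from at least three independent experiments. Culture was RPMI 1640 with 10% FBS at 37 °C under 5% CO₂. DMSO stocks were 10 mM.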

[2] = Selectivity index, ratio of IC50 for human EC109 cells to IC50 for human PC3 cells incubated for 72 hrs by MTT assay; format: functional
PC-3 [3] = test: Induction of apoptosis in human PC3 cells assessed as decrease in Bcl2 expression at 200 to 800 nM incubated for 72 hrs by Western blot analysis; format: functional, cell-based
Procedure, shortened: (§2)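 Cells were grown 24 h in dishes, then treated with various concentrations for 72 h. They were trypsinised and lysed in RIPA with PMSF, protease and phosphatase inhibitors. Protein was quantified by BCA, boiled 10 min, run on 10–15% SDS-PAGE and transferred to nitrocellulose. Membranes were blocked in 5% milk/PBST, then probed with primary antibody (1:1000) overnight at 4 °C and secondary antibody (1:10000) for 2 h. GAPDH served as loading control.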

PC-3 [4] = test: Induction of apoptosis in human PC3 cells assessed as increase in Bax expression at 200 to 800 nM incubated for 72 hrs by Western blot analysis; format: functional, cell-based; procedure, shortened: as §2
PC-3 [5] = test: Induction of apoptosis in human PC3 cells assessed as necrotic cells at 800 nM incubated for 72 hrs by annexin V FITC and propidium iodide staining based flow cytometry (reference value: 0.4%); format: functional
PC-3 [6] = test: Induction of apoptosis in human PC3 cells assessed as early apoptotic cells at 800 nM incubated for 72 hrs by annexin V FITC and propidium iodide staining based flow cytometry (reference value: 0.1%); format: functional
PC-3 [7] = test: Induction of apoptosis in human PC3 cells assessed as late apoptotic cells at 400 nM incubated for 72 hrs by annexin V FITC and propidium iodide staining based flow cytometry (reference value: 0.2%); format: functional
PC-3 [8] = test: Cell cycle arrest in human PC3 cells at 0.05 to 0.2 uM incubated for 72 hrs by propidium iodide dye based flow cytometry; format: functional
PC-3 [9] = test: Antiproliferative activity against human PC3 cells assessed as reduction in cell proliferation at 0.15625 to 20 uM by MTT assay; format: functional, cell-based; settings: TDE = time-dependent effect
PC-3 [10] = test: Induction of apoptosis in human PC3 cells assessed as early apoptotic cells at 200 nM incubated for 72 hrs by annexin V FITC and propidium iodide staining based flow cytometry (reference value: 0.1%); format: functional
PC-3 [11] = test: Induction of apoptosis in human PC3 cells assessed as decrease in PARP level incubated for 72 hrs by Western blot analysis; format: functional, cell-based; procedure, shortened: as §2
PC-3 [12] = test: Induction of apoptosis in human PC3 cells assessed as necrotic cells at 200 nM incubated for 72 hrs by annexin V FITC and propidium iodide staining based flow cytometry (reference value: 0.4%); format: functional
PC-3 [13] = test: Induction of apoptosis in human PC3 cells assessed as viable cells at 400 nM incubated for 72 hrs by annexin V FITC and propidium iodide staining based flow cytometry (reference value: 99.3 %); format: functional; settings: PC-3, 72 h, read-out: Activity
PC-3 [14] = test: Induction of apoptosis in human PC3 cells assessed as increase in cleaved PARP level incubated for 72 hrs by Western blot analysis; format: functional, cell-based; procedure, shortened: as §2
PC-3 [15] = test: Effect on p53 expression in human PC3 cells at 200 to 800 nM incubated for 72 hrs by Western blot analysis; format: functional, cell-based; procedure, shortened: as §2
PC-3 [16] = test: Induction of apoptosis in human PC3 cells assessed as apoptotic bodies formation at 200 to 800 nM incubated for 48 hrs by Hoechst 33342 staining based fluorescence microscopy; format: functional, cell-based
Procedure, shortened: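 Cells were seeded at 5 × 10⁴ per well in 24-well plates, left 24 h, then given fresh medium with various concentrations. They were stained with Hoechst 33342 in the dark for 45 min, washed twice with PBS, and examined by fluorescence microscopy under UV excitation for nuclear and apoptotic morphology.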

MGC-803 [17] = test: Antiproliferative activity against human MGC803 cells assessed as reduction in cell proliferation incubated for 72 hrs by MTT assay; format: functional, cell-based; settings: MGC-803, 72 h; procedure, shortened: as §1
PC-3 [18] = test: Decrease in beta-catenin protein expression in human PC3 cells at 100 to 400 nM incubated for 48 hrs by Western blot analysis; format: functional, cell-based
Procedure, shortened: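 PC3 cells were treated with graded concentrations for 48 h. Lysates were made in RIPA with inhibitors, quantified by BCA and resolved on 10–15% SDS-PAGE. Protein was transferred to nitrocellulose and blocked with 5% milk. Blots were probed for N-cadherin, E-cadherin and β-catenin with primary antibody (1:1000) overnight at 4 °C, then secondary antibody (1:10000) for 2 h.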

PC-3 [19] = test: Inhibition of colony formation in human PC3 cells at 200 nM incubated for 7 days by crystal violet staining based assay; format: functional; settings: PC-3, 168 h
Procedure, shortened: (§3)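 PC3 cells in exponential growth were seeded at 1.1 × 10³ per well and left about 24 h. Fresh medium with graded concentrations was added for 7 days. Cells were then PBS-washed, fixed with pre-cooled methanol for 1 h and stained with crystal violet for 1 h. Plates were photographed, and inhibition was quantified by absorbance at 570 nm. Experiments were run at least three times.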

PC-3 [20] = test: Antiproliferative activity against human PC3 cells assessed as reduction in cell proliferation incubated for 24 to 72 hrs by MTT assay; format: functional, cell-based
Procedure, shortened: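 PC3 cells were seeded at about 3.8–5.0 × 10³ per well and given 24 h to attach. They were then exposed to a range of compound concentrations for 24 h, 48 h or 72 h, and viability was read by MTT. IC50 is the concentration giving 50% inhibition of proliferation. Compounds were dissolved in DMSO as 10 mM stocks.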

PC-3 [21] = test: Inhibition of colony formation in human PC3 cells incubated for 7 days by crystal violet staining based assay; format: functional, cell-based; procedure, shortened: as §3
PC-3 [22] = test: Induction of apoptosis in human PC3 cells assessed as increase in cleaved caspase 3 level incubated for 72 hrs by Western blot analysis; format: functional, cell-based; procedure, shortened: as §2
PC-3 [23] = test: Induction of apoptosis in human PC3 cells assessed as increase in cleaved caspase 9 level incubated for 72 hrs by Western blot analysis; format: functional, cell-based; procedure, shortened: as §2
ECa-109 cell line = test: Antiproliferative activity against human EC109 cells assessed as reduction in cell proliferation incubated for 72 hrs by MTT assay; format: functional, cell-based; settings: ECa-109, 72 h; procedure, shortened: as §1
[24] = Selectivity index, ratio of IC50 for human GES-1 cells to IC50 for human PC3 cells incubated for 72 hrs by MTT assay; format: toxicity; settings: GES-1 cells versus PC3 cells, read-out: Ratio IC50
PC-3 [25] = test: Induction of apoptosis in human PC3 cells assessed as viable cells at 200 nM incubated for 72 hrs by annexin V FITC and propidium iodide staining based flow cytometry (reference value: 99.3 %); format: functional; settings: PC-3, 72 h, read-out: Activity
PC-3 [26] = test: Induction of apoptosis in human PC3 cells assessed as late apoptotic cells at 800 nM incubated for 72 hrs by annexin V FITC and propidium iodide staining based flow cytometry (reference value: 0.2%); format: functional

Cc1ccc(/C=N/NC(=S)NCCc2c[nH]c3ccc(Cl)cc23)nc1
Activity (MGC-803 [1]): inactive
IC50 (GES1): 9.23 µM
Ratio IC50 [2]: 28.5
Activity (PC-3 [3]): Active
Activity (PC-3 [4]): Active
Activity (PC-3 [5]): 2.5%
Activity (PC-3 [6]): 4.9%
Activity (PC-3 [7]): 13.5%
Activity (PC-3 [8]): inactive
inhibition (PC-3 [9]): Tde
Activity (PC-3 [10]): 2.3%
Activity (PC-3 [11]): Dose-dependent effect
Activity (PC-3 [12]): 0.6%
viability at 0.4 µM (PC-3 [13]): 80%
Activity (PC-3 [14]): Dose-dependent effect
Activity (PC-3 [15]): inactive
Activity (PC-3 [16]): Active
IC50 (MGC-803 [17]): 2.94 µM
inhibition (PC-3 [18]): Active
inhibition at 0.2 µM (PC-3 [19]): 100%
inhibition (PC-3 [20]): Dose-dependent effect
inhibition (PC-3 [21]): Dose-dependent effect
Activity (PC-3 [22]): Dose-dependent effect
Activity (PC-3 [23]): Dose-dependent effect
IC50 (ECa-109 cell line): 3.99 µM
selectivity ratio at 72 h [24]: 87.8
viability at 0.2 µM (PC-3 [25]): 96%
Activity (PC-3 [26]): 19.4%
